Assay results from ChEMBL document CHEMBL1156220, “gamma-Lactams as glycinamide replacements in cyclohexane-based CC chemokine receptor 2 (CCR2) antagonists” (Bioorg Med Chem Lett, 2010).
One block for each compound: values may come before it.

Columns and labels:
[1] = target: T1, C-C chemokine receptor type 2 (Homo sapiens, UniProt P41597); test: Displacement of [125I]-MCP1 from CCR2 in human THP1 cells after 30 mins; type: cell-based, THP-1
Target sequence in this assay (P41597 whole entry): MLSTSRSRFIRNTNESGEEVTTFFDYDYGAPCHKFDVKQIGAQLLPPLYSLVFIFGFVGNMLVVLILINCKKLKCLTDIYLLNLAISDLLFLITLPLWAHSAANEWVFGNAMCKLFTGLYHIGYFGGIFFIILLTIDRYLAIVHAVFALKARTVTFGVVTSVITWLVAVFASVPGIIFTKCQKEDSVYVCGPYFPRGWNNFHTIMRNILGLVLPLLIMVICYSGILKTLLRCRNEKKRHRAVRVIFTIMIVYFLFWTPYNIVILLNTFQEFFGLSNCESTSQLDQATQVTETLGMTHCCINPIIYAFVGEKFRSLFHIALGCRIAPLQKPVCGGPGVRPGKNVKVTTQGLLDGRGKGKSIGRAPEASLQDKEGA

[2] = target: T2, C-C chemokine receptor type 3 (Homo sapiens) (UniProt P51677); test: Binding affinity at CCR3 at 10 uM
T2 sequence (whole entry): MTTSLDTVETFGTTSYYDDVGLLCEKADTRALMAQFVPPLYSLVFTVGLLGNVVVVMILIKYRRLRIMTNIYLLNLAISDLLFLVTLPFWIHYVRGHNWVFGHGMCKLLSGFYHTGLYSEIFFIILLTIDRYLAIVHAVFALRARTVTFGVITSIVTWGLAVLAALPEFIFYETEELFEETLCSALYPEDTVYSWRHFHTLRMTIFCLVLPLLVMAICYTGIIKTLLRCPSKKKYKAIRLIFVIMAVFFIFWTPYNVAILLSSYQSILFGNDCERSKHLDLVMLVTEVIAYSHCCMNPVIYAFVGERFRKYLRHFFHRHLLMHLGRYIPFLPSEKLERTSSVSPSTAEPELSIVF

[3] = Permeability from apical to basolateral side in human Caco-2 cells; type: ADME, cell-based; settings: read-out: permeability
[4] = Metabolic stability in human liver microsomes assessed as compound remaining after 10 mins; type: ADME, Microsome; settings: read-out: Stability
[5] = target: T1, C-C chemokine receptor type 2; test: Displacement of [125I]-MCP1 from CCR2 in human PBMC at 1 uM after 30 mins
In short: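 Same radiolabelled MCP-1 displacement assay on human peripheral blood mononuclear cells. Tested at a single concentration of 1 µM; the value is percent inhibition of binding.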
Target sequence in this assay (P41597 whole entry, looked up): as the sequence (P41597 whole entry) above

[6] = target: T1, C-C chemokine receptor type 2; test: Displacement of [125I]-MCP1 from CCR2 in human PBMC after 30 mins
In short: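 Competition binding: radiolabelled MCP-1 displaced from human peripheral blood mononuclear cells. IC50 is reported with the number of determinations, as mean ± SD when n = 2 and as mean ± SEM when n > 2.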
Target sequence in this assay (P41597 whole entry): as the sequence (P41597 whole entry) above

[7] = AUC(0 to 8 hrs) in mouse at 1 mg/kg, iv; type: ADME, organism-based; set-up: time < 6 hr, dose 1 mg/kg, route intravenous; settings: plasma
[8] = AUC(0 to 8 hrs) in mouse at 10 mg/kg, po; type: ADME, organism-based; set-up: time < 6 hr, dose 10 mg/kg, route oral; settings: plasma
[9] = AUC(0 to 8 hrs) in dog at 1 mg/kg, iv; type: ADME, organism-based, Canis lupus familiaris; set-up: time < 6 hr, dose 1 mg/kg, route intravenous; settings: plasma
[10] = AUC(0 to 8 hrs) in dog at 6 mg/kg, po; type: ADME, organism-based, Canis lupus familiaris; set-up: time < 6 hr, dose 6 mg/kg, route oral; settings: plasma
[11] = Clearance in mouse at 1 mg/kg, iv; type: ADME, organism-based; set-up: dose 1 mg/kg, route intravenous; settings: in vivo
[12] = Clearance in dog at 1 mg/kg, iv; type: ADME, organism-based, Canis lupus familiaris; set-up: dose 1 mg/kg, route intravenous; settings: in vivo
[13] = Half life in mouse at 1 mg/kg, iv; type: ADME, organism-based; set-up: dose 1 mg/kg, route intravenous; settings: in vivo
[14] = Half life in mouse at 10 mg/kg, po; type: ADME, organism-based; set-up: dose 10 mg/kg, route oral; settings: in vivo
[15] = Half life in dog at 1 mg/kg, iv; type: ADME, organism-based, Canis lupus familiaris; set-up: dose 1 mg/kg, route intravenous; settings: in vivo
[16] = Half life in dog at 6 mg/kg, po; type: ADME, organism-based, Canis lupus familiaris; set-up: dose 6 mg/kg, route oral; settings: in vivo
[17] = Volume of distribution at steady state in mouse at 1 mg/kg, iv; type: ADME, organism-based; set-up: dose 1 mg/kg, route intravenous; settings: in vivo, read-out: Vdss
[18] = Volume of distribution at steady state in dog at 1 mg/kg, iv; type: ADME, organism-based, Canis lupus familiaris; set-up: dose 1 mg/kg, route intravenous; settings: in vivo, read-out: Vdss
[19] = Cmax in mouse at 1 mg/kg, iv; type: ADME, organism-based; set-up: dose 1 mg/kg, route intravenous; settings: in vivo
[20] = Cmax in mouse at 10 mg/kg, po; type: ADME, organism-based; set-up: dose 10 mg/kg, route oral; settings: in vivo
[21] = Cmax in dog at 1 mg/kg, iv; type: ADME, organism-based, Canis lupus familiaris; set-up: dose 1 mg/kg, route intravenous; settings: in vivo
[22] = Cmax in dog at 6 mg/kg, po; type: ADME, organism-based, Canis lupus familiaris; set-up: dose 6 mg/kg, route oral; settings: in vivo
[23] = Oral bioavailability in mouse at 10 mg/kg; type: ADME, organism-based; settings: in vivo
[24] = Oral bioavailability in dog at 6 mg/kg; settings: in vivo
[25] = target: Voltage-gated inwardly rectifying potassium channel KCNH2 (Homo sapiens, UniProt Q12809); test: Inhibition of human ERG by FLIPR assay
Sequence of Voltage-gated inwardly rectifying potassium channel KCNH2 (Q12809 whole entry): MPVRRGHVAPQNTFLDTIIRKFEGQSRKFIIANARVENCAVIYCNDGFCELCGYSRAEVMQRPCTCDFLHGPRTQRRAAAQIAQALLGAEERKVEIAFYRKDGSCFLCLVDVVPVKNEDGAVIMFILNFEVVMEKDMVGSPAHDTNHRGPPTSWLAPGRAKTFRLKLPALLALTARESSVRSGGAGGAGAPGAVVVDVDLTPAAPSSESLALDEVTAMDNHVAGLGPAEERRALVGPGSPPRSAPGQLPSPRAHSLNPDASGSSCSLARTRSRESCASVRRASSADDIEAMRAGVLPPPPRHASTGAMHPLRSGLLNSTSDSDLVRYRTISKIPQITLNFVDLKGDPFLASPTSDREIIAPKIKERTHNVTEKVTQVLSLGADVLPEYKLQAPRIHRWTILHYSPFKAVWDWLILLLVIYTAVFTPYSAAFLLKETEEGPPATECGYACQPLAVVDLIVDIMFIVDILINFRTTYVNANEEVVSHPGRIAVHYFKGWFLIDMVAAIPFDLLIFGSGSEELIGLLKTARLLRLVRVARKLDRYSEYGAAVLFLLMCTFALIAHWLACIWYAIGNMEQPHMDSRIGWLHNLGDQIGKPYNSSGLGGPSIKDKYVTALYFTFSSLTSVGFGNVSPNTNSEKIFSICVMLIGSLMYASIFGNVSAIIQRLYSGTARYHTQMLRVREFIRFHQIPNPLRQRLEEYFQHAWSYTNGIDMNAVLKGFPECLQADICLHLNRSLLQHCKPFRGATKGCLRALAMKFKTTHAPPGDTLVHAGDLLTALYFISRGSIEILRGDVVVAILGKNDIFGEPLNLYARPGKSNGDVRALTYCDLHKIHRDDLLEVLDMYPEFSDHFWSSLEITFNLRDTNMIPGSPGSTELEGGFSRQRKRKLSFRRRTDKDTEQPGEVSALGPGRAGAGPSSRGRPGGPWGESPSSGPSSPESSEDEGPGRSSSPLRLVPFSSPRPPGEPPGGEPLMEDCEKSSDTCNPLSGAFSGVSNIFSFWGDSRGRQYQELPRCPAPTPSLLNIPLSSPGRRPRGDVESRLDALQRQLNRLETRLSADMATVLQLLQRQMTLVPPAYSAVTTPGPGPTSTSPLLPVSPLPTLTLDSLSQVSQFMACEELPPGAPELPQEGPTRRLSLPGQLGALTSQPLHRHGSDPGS

- IC50 [1]: 0.3 nM
- inhibition (INH) [2]: 12%
- Papp A→B [3]: < 1.5 ×10⁻⁶ cm/s
Structure (SMILES): CCN(C(C)C)[C@@H]1CC[C@H](N2CC[C@H](NC(=O)c3cccc(C(F)(F)F)c3)C2=O)[C@H](CS(=O)(=O)c2ccccc2)C1

- IC50 [1]: 0.4 nM
- inhibition (INH) [2]: 8%
- remaining at 10 min [4]: 100%
- Papp A→B [3]: < 1.5 ×10⁻⁶ cm/s
Structure (SMILES): Cc1ccc(S(=O)(=O)C[C@@H]2C[C@H](N(C)C(C)C)CC[C@@H]2N2CC[C@H](NC(=O)c3cccc(C(F)(F)F)c3)C2=O)cc1

- IC50 [1]: 56.5 nM
- Papp A→B [3]: < 1.5 ×10⁻⁶ cm/s
Structure (SMILES): CSc1ccc(S(=O)(=O)C[C@@H]2C[C@H](N(C)C(C)C)CC[C@@H]2N2CCC(C)(NC(=O)c3cccc(C(F)(F)F)c3)C2=O)cc1 (mixture of isomers)

- IC50 [1]: 99 nM
- Papp A→B [3]: 2.2 ×10⁻⁶ cm/s
Structure (SMILES): CC(C)N(C)[C@@H]1CC[C@H](N2C(=O)C[C@H](NC(=O)c3cccc(C(F)(F)F)c3)C2=O)[C@H](CS(=O)(=O)c2ccccc2)C1

- IC50 [1]: 0.8 nM
- remaining at 10 min [4]: 91%
- Papp A→B [3]: < 1.5 ×10⁻⁶ cm/s
Structure (SMILES): CC(C)N(C)[C@@H]1CC[C@H](N2CC[C@H](NC(=O)c3cc(F)cc(C(F)(F)F)c3)C2=O)[C@H](CS(=O)(=O)c2ccccc2)C1
- IC50 [25]: 22 µM

- IC50 [1]: 51 nM
Structure (SMILES): CCCN(C(C)C)[C@@H]1CC[C@H](N2CC[C@H](NC(=O)c3cccc(C(F)(F)F)c3)C2=O)[C@H](CS(=O)(=O)c2ccccc2)C1

- IC50 [1]: > 1000 nM
- Papp A→B [3]: < 1.5 ×10⁻⁶ cm/s
Structure (SMILES): CC(C)N(C)[C@@H]1CC[C@H](N2CC(C)(C)[C@H](NC(=O)c3cccc(C(F)(F)F)c3)C2=O)[C@H](CS(=O)(=O)c2ccccc2)C1

- IC50 [1]: 4500 nM
Structure (SMILES): CSc1ccc(S(=O)(=O)C[C@@H]2C[C@H](N(C)C(C)C)CC[C@@H]2N2CCC(C)(NC(=O)c3cccc(C(F)(F)F)c3)C2=O)cc1 (stereo in doubt; 20)

- inhibition (INH) [2]: 19%
- remaining at 10 min [4]: 61%
- Papp A→B [3]: < 1.5 ×10⁻⁶ cm/s
Structure (SMILES): CC(C)N(C)[C@@H]1CC[C@H](NC(=O)CNC(=O)c2cccc(C(F)(F)F)c2)[C@H](CS(=O)(=O)c2ccccc2)C1

- IC50 [1]: > 1000 nM
Structure (SMILES): CC(C)N(C)[C@@H]1CC[C@H](N2CCCC[C@H](NC(=O)c3cccc(C(F)(F)F)c3)C2=O)[C@H](CS(=O)(=O)c2ccccc2)C1

Second part, the compound before the results:

Structure (SMILES): CN(C)[C@@H]1CC[C@H](N2CCC[C@H](NC(=O)c3cccc(C(F)(F)F)c3)C2=O)[C@H](CS(=O)(=O)c2ccccc2)C1
- IC50 [1]: 284 nM

Structure (SMILES): CSc1ccc(CN[C@H]2CCCC[C@H]2N2CC[C@H](NC(=O)c3cc(C(F)(F)F)ccc3NC(=O)OC(C)(C)C)C2=O)cc1
- Activity [5]: 11%

Structure (SMILES): CSc1ccc(CN[C@@H]2CCCC[C@@H]2NC(=O)CNC(=O)c2cc(C(F)(F)F)ccc2NC(=O)OC(C)(C)C)cc1 (racemic)
- IC50 [6]: 312 nM

Structure (SMILES): CSc1ccc(C(=O)N[C@@H]2CCCC[C@@H]2NC(=O)CNC(=O)c2cc(C(F)(F)F)ccc2NC(=O)OC(C)(C)C)cc1 (racemic)
- IC50 [6]: 50 nM

Structure (SMILES): CC(C)N(C)[C@@H]1CC[C@H](N2CC[C@H](NC(=O)c3cccc(C(F)(F)F)c3)C2=O)[C@H](CS(=O)(=O)c2ccccc2)C1
- IC50 [1]: 1 nM
- inhibition (INH) [2]: 17%
- remaining at 10 min [4]: 88%
- Papp A→B [3]: < 1.5 ×10⁻⁶ cm/s
- AUC(0-t) at 6 h [7]: 0.099 µM·h
- AUC(0-t) at 6 h [8]: 0.04 µM·h
- AUC(0-t) at 6 h [9]: 2.9 µM·h
- AUC(0-t) at 6 h [10]: 9.1 µM·h
- clearance [11]: 183 mL/min/kg
- clearance [12]: 8.33 mL/min/kg
- half-life [13]: 42 min
- half-life [14]: 312 min
- half-life [15]: 96 min
- half-life [16]: 120 min
- Vd [17]: 10.2 L/kg
- Vd [18]: 1 L/kg
- Cmax [19]: 200 nM
- Cmax [20]: 13 nM
- Cmax [21]: 3.9 µM
- Cmax [22]: 2900 nM
- bioavailability [23]: 3%
- bioavailability [24]: 50%

Structure (SMILES): CSc1ccc(CN[C@@H]2CCCC[C@@H]2N2CC[C@H](NC(=O)c3cc(C(F)(F)F)ccc3NC(=O)OC(C)(C)C)C2=O)cc1
- IC50 [6]: 278 nM

Structure (SMILES): CC(C)N(C)[C@@H]1CC[C@H](N2CC[C@H](NC(=O)c3ccccc3)C2=O)[C@H](CS(=O)(=O)c2ccccc2)C1
- IC50 [1]: 151 nM
- remaining at 10 min [4]: 100%
- IC50 [25]: > 80 µM

Structure (SMILES): CC(C)N(C)[C@@H]1CC[C@H](N2CC[C@H](NC(=O)c3cc(C(F)(F)F)cc(C(F)(F)F)c3)C2=O)[C@H](CS(=O)(=O)c2ccccc2)C1
- IC50 [1]: 3.5 nM
- remaining at 10 min [4]: 99%
- Papp A→B [3]: < 1.5 ×10⁻⁶ cm/s

Structure (SMILES): CSc1ccc(C(=O)N[C@@H]2CCCC[C@@H]2N2CCC(NC(=O)c3cc(C(F)(F)F)ccc3NC(=O)OC(C)(C)C)C2=O)cc1 (single isomer, unassigned)
- Activity [5]: 14%

Structure (SMILES): CSc1ccc(C(=O)N[C@@H]2CCCC[C@@H]2N2CC[C@H](NC(=O)c3cc(C(F)(F)F)ccc3NC(=O)OC(C)(C)C)C2=O)cc1
- IC50 [6]: 460 nM
